From ChEMBL document CHEMBL3608234, “Synthesis and antiviral evaluation of a novel series of homoserine-based inhibitors of the hepatitis C virus NS3/4A serine protease” (Bioorg Med Chem Lett, 2015)
Values belong to the compound of their own block, whether it stands above or below them.

Columns and labels:
[1] = Inhibition of full length HCV 1b Con1 NS3/4A protease using HiLyte Fluor 610 peptide substrate by biochemical FRET assay; set-up: species or system Hepatitis C virus (isolate Con1)
Procedure, shortened: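 Fluorescence (FRET) protease assay on full-length genotype 1b Con1 HCV NS3/4A with HiLyte Fluor 610 peptide substrate; IC50 from percent inhibition versus concentration by four-parameter sigmoidal non-linear regression.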

Hepatitis C virus = assay: Antiviral activity against HCV Con1 infected in human GS4.1 cells containing HCV Con1 subgenomic replicon assessed as reduction in NS5A protein expression by ELISA method; assay type: functional, cell-based, Hepacivirus hominis; details: genotype 1b Con1
Procedure, shortened: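 Huh-7 cells carrying HCV Con1 subgenomic replicon (GS4.1); replication followed as NS5A protein expression by ELISA; EC50 from 50% inhibition versus concentration data fitted by four-parameter sigmoidal non-linear regression.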

[2] = Cytotoxicity against human GS4.1 cells assessed as induction of cell death; assay type: cell-based
Procedure, shortened: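 GS4.1 cells (Huh-7 with Con1 subgenomic replicon); CC50 taken as concentration giving 50% cell death, from death versus concentration data relative to blank control.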

[3] = Intrinsic clearance in rat liver microsomes incubated for 2 hrs; assay type: ADME; details: read-out: CLH
[4] = Clearance in rat liver S9 fraction incubated for 2 hrs; assay type: ADME, subcellular; details: read-out: CLH
Procedure, shortened: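 Rat liver S9 fraction incubation for 2 h; mean clearance from n = 2.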

Hepatocyte = assay: Clearance in rat cryopreserved hepatocytes incubated for 2 hrs; assay type: ADME, cell-based
[5] = Intrinsic clearance in dog liver microsomes incubated for 2 hrs; assay type: ADME, Canis lupus familiaris; details: read-out: CLH
[6] = Intrinsic clearance in Cynomologus monkey liver microsomes incubated for 2 hrs; assay type: ADME, Macaca fascicularis; details: cynomolgus monkey, read-out: CLH
[7] = Intrinsic clearance in human liver microsomes incubated for 2 hrs; assay type: ADME; details: read-out: CLH
[8] = Cmax in Sprague-Dawley rat at 10 mg/kg, po; assay type: ADME, organism-based; set-up: dose 10 mg/kg, route oral; details: in vivo
[9] = Tmax in Sprague-Dawley rat at 10 mg/kg, po; assay type: ADME, organism-based; details: in vivo
[10] = AUCt in Sprague-Dawley rat at 10 mg/kg, po; assay type: ADME, organism-based; details: in vivo
Procedure, shortened: (§1)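 Male Sprague–Dawley rats were dosed intravenously at 2 mg/kg or orally at 10 mg/kg. Plasma concentration–time data were used to derive AUC to last time point (AUCt) and AUC extrapolated to infinity, reported in ng·h/mL.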

[11] = AUC (infinity) in Sprague-Dawley rat at 10 mg/kg, po; assay type: ADME, organism-based; set-up: dose 10 mg/kg, route oral, time infinity; details: in vivo; procedure, shortened: as §1
[12] = Half life in Sprague-Dawley rat at 10 mg/kg, po; assay type: ADME, organism-based; details: in vivo
[13] = Drug elimination in Sprague-Dawley rat at 10 mg/kg, po; assay type: ADME, organism-based; details: in vivo
[14] = Clearance in Sprague-Dawley rat at 10 mg/kg, po; assay type: ADME, organism-based; details: in vivo
Rattus norvegicus = assay: Volume of distribution in Sprague-Dawley rat at 10 mg/kg, po; assay type: ADME, organism-based; details: in vivo
[15] = Oral bio availability in Sprague-Dawley rat at 10 mg/kg; assay type: ADME, organism-based; details: in vivo
[16] = Cmax in Sprague-Dawley rat at 2 mg/kg, iv; assay type: ADME, organism-based; set-up: dose 2 mg/kg, route intravenous; details: in vivo
[17] = Tmax in Sprague-Dawley rat at 2 mg/kg, iv; assay type: ADME, organism-based; details: in vivo
[18] = AUCt in Sprague-Dawley rat at 2 mg/kg, iv; assay type: ADME, organism-based; details: in vivo; procedure, shortened: as §1
[19] = AUC (infinity) in Sprague-Dawley rat at 2 mg/kg, iv; assay type: ADME, organism-based; set-up: dose 2 mg/kg, route intravenous, time infinity; details: in vivo; procedure, shortened: as §1
[20] = Half life in Sprague-Dawley rat at 2 mg/kg, iv; assay type: ADME, organism-based; details: in vivo
[21] = Drug elimination in Sprague-Dawley rat at 2 mg/kg, iv; assay type: ADME, organism-based; details: in vivo
[22] = Clearance in Sprague-Dawley rat at 2 mg/kg, iv; assay type: ADME, organism-based; details: in vivo
[23] = Volume of distribution in Sprague-Dawley rat at 2 mg/kg, iv; assay type: ADME, organism-based; details: in vivo

Compound: COc1ccc2c(OCC[C@@H]3NC(=O)N(C)CCCC/C=C\[C@@H]4C[C@@]4(C(=O)NS(=O)(=O)C4(C#N)CC4)NC3=O)cc(-c3nc(C(C)C)cs3)nc2c1Cl
- IC50 [1]: 14.4 nM
- EC50 (Hepatitis C virus): > 750 nM
- CC50 [2]: > 75000 nM

Compound: COc1ccc2c(OCC[C@@H]3NC(=O)N(C)CCCC/C=C\[C@@H]4C[C@@]4(C(=O)NS(=O)(=O)N4CCOCC4)NC3=O)cc(-c3nc(C(C)C)cs3)nc2c1Cl
- IC50 [1]: 150 nM
- EC50 (Hepatitis C virus): > 750 nM
- CC50 [2]: 26400 nM

Compound: COc1ccc2c(OCC[C@@H]3NC(=O)N(C)CCCC/C=C\[C@@H]4C[C@@]4(C(=O)NS(=O)(=O)N4CCC(F)(F)C4)NC3=O)cc(-c3nc(C(C)C)cs3)nc2c1Cl
- IC50 [1]: 165 nM
- EC50 (Hepatitis C virus): > 750 nM
- CC50 [2]: 37600 nM

Compound: COc1ccc2c(OCC[C@@H]3NC(=O)N(C)CCCC/C=C\[C@@H]4C[C@@]4(C(=O)NS(=O)(=O)N4CCC[C@H]4C#N)NC3=O)cc(-c3nc(C(C)C)cs3)nc2c1Cl
- IC50 [1]: 264 nM
- EC50 (Hepatitis C virus): > 750 nM
- CC50 [2]: 28300 nM

Compound: COc1ccc2c(OCC[C@@H]3NC(=O)N(C)CCCCC/C=C\[C@@H]4C[C@@]4(C(=O)NS(=O)(=O)C4CC4)NC3=O)cc(-c3ccccc3)nc2c1
- IC50 [1]: 41 nM
- EC50 (Hepatitis C virus): 14600 nM
- CC50 [2]: 53000 nM

Compound: COc1ccc2c(OCC[C@@H]3NC(=O)N(C)CCCC/C=C\[C@@H]4C[C@@]4(C(=O)NS(=O)(=O)C4(C)CC4)NC3=O)cc(-c3nc(C(C)C)cs3)nc2c1F
- IC50 [1]: 8 nM
- EC50 (Hepatitis C virus): 555 nM
- CC50 [2]: 57100 nM

Compound: COc1ccc2c(OCC[C@@H]3NC(=O)N(C)CCCC/C=C\[C@@H]4C[C@@]4(C(=O)NS(=O)(=O)C4(C)CC4)NC3=O)cc(-n3ccc(C(C)C)n3)nc2c1C
- IC50 [1]: 2 nM
- EC50 (Hepatitis C virus): 50 nM
- CC50 [2]: 25600 nM
- microsomal CLint [3]: 21 µL/min/mg

Compound: COc1ccc2c(OCC[C@@H]3NC(=O)N(C)CCCC/C=C\[C@@H]4C[C@@]4(C(=O)NS(=O)(=O)N(C)C)NC3=O)cc(-c3nc(C(C)C)cs3)nc2c1Cl
- IC50 [1]: 2.1 nM
- EC50 (Hepatitis C virus): 84.5 nM
- CC50 [2]: 47800 nM

These reach a lower IC50 [1]. Values come first.

- IC50 [1]: 1.7 nM
- EC50 (Hepatitis C virus): 28.7 nM
- microsomal CLint [3]: 20.7 µL/min/mg
- microsomal CLint [4]: 7.6 µL/min/mg
- CLH (Hepatocyte): 12.6 µL/min/mg
- microsomal CLint [5]: 19.5 µL/min/mg
- microsomal CLint [6]: 480 µL/min/mg
- microsomal CLint [7]: 215 µL/min/mg
- Cmax [8]: 798 ng/mL
- Tmax [9]: 0.75 h
- AUC(0-t) [10]: 2060 ng·h/mL
- AUC(0-inf) [11]: 2350 ng·h/mL
- half-life [12]: 2.53 h
- k el [13]: 7.78e-05 s⁻¹
- CL/F [14]: 72.4 mL/min/kg
- Vd (Rattus norvegicus): 16.04 L/kg
- bioavailability [15]: 27%
- Cmax [16]: 2670 ng/mL
- Tmax [17]: 6.6 min
- AUC(0-t) [18]: 1520 ng·h/mL
- AUC(0-inf) [19]: 1510 ng·h/mL
- half-life [20]: 1.25 h
- k el [21]: 0.000158 s⁻¹
- clearance [22]: 22.1 mL/min/kg
- Vd [23]: 2.42 L/kg
Compound: COc1ccc2c(OCC[C@@H]3NC(=O)N(C)CCCC/C=C\[C@@H]4C[C@@]4(C(=O)NS(=O)(=O)C4(C)CC4)NC3=O)cc(-c3nc(C(C)C)cs3)nc2c1Cl
- CC50 [2]: 37400 nM

- IC50 [1]: 1.2 nM
- EC50 (Hepatitis C virus): 1040 nM
Compound: COc1ccc2c(OCC[C@@H]3NC(=O)N(C)CCCC/C=C\[C@@H]4C[C@@]4(C(=O)NS(=O)(=O)C4(C)CC4)NC3=O)cc(-c3csc(NC(C)C)n3)nc2c1
- CC50 [2]: 37400 nM

- IC50 [1]: 1 nM
- EC50 (Hepatitis C virus): 440 nM
Compound: COc1ccc2c(OCC[C@@H]3NC(=O)N(C)CCCC/C=C\[C@@H]4C[C@@]4(C(=O)NS(=O)(=O)C4(C)CC4)NC3=O)cc(-c3cc(C(F)(F)F)nn3C)nc2c1C
- CC50 [2]: 34500 nM

- IC50 [1]: 0.6 nM
- EC50 (Hepatitis C virus): 20.5 nM
- microsomal CLint [3]: 16.5 µL/min/mg
Compound: COc1ccc2c(OCC[C@@H]3NC(=O)N(C)CCCC/C=C\[C@@H]4C[C@@]4(C(=O)NS(=O)(=O)C4(C)CC4)NC3=O)cc(-c3nc(C(C)C)cs3)nc2c1Br
- CC50 [2]: 28300 nM

- IC50 [1]: 1.7 nM
- EC50 (Hepatitis C virus): 76.5 nM
- microsomal CLint [3]: 36.6 µL/min/mg
- microsomal CLint [4]: 8.9 µL/min/mg
- CLH (Hepatocyte): 19.1 µL/min/mg
- microsomal CLint [5]: 25 µL/min/mg
- microsomal CLint [6]: 124 µL/min/mg
- microsomal CLint [7]: 263 µL/min/mg
Compound: COc1ccc2c(OCC[C@@H]3NC(=O)N(C)CCCC/C=C\[C@@H]4C[C@@]4(C(=O)NS(=O)(=O)C4CC4)NC3=O)cc(-c3nc(C(C)C)cs3)nc2c1Cl
- CC50 [2]: 40400 nM
